Measurements pooled from the literature.
Each line is one published result; the experiments were not run side by side.

SMILES | test system | setting | measurement | value
CC(C)n1cc(C#N)c2cc(-n3cc(C(=O)O)cn3)ccc21 | human, plasma | oral, 10 mg, single dose, fasted, healthy volunteers | Tmax | 2.8 h
O=C(Nc1cc(F)c(F)c(F)c1)c1ccc(F)c(S(=O)(=O)NCc2cccc(B(O)O)c2)c1 | male Sprague-Dawley rat, plasma | oral, 20 mg/kg | MRT(0-t) | 0.84 h
Fc1ccc(Nc2n[nH]c3cccnc23)cc1Cl | rat, brain homogenate |  | fraction unbound | 0.0045
COc1ccc([C@@H]2CN(C(=O)[C@@H](O)CO)C[C@@]2(C)[C@@H](C)O)cc1OC1CN(c2ccc(C)cn2)C1 | human, plasma | oral, 10 mg, single dose, healthy volunteers | Tmax | 2 h
C[C@@H](Nc1cc(F)cc(F)c1)c1cc(C(=O)N(C)C)cc2c(=O)cc(N3CCOCC3)oc12 | human, plasma | oral, 60 mg, patients | Tmax | 4.08 h
C=CC(=O)N(C)CCOc1c(N)ncnc1-c1cc(F)cc(NC(=O)c2ccc(C3CC3)cc2F)c1C | human, blood | oral, 100 mg, single dose, healthy volunteers | Tmax | 1.03 h
CCc1cc(C(=O)NC)c2nccc(N3CCc4c(cc(Cn5ccnc5)cc4-c4cn(C)nc4C(F)(F)F)C3=O)c2c1 | male Sprague-Dawley rat, plasma | oral, 50 mg/kg, single dose | MRT(0-inf) | 2.2 h
CNC(=O)Nc1cc(Oc2cncc(C)c2)c([C@H]2C[C@@H](O)C2)cn1 | rat, plasma |  | fraction unbound | 0.32
CC(=O)Nc1nnc(N2CCN([C@@H](C)c3ccc4c(c3)OCO4)CC2)s1 | rabbit, plasma | 1 µM | fraction unbound | 0.059
CCOC(=O)[C@@]12C[C@@H]1[C@@H](n1ccc3c(NC)nc(C#Cc4ccc(Cl)s4)nc31)[C@H](O)[C@@H]2O | male Sprague-Dawley rat, plasma | oral, 10 mg/kg | MRT | 2.75 h
CCc1nc2c(C)cc(N3CCN(CC(=O)N4CC(O)C4)CC3)cn2c1N(C)c1nc(-c2ccc(F)cc2)c(C#N)s1 | human, plasma | oral, 60 mg, fed, healthy volunteers | Tmax | 0.5 h
